As usually defined, the IC50 is the concentration that gives 50% inhibition. High values mean weaker potency in that assay, low ones greater potency in that assay. As a reminder, the inhibition in vivo is the share of the control response that was lost under treatment. A higher inhibition in vivo goes with strong suppression.

The results in this text go back to ChEMBL document CHEMBL1138388, “Chemically programmed antibodies: endothelin receptor targeting CovX-Bodies” (Bioorg Med Chem Lett, 2007).

One assay is filed under the species Homo sapiens. As to the kind of experiment: Selectivity for human ETA receptor over human ETB receptor.
Another assay concerns the target T1, Endothelin-1 receptor (Homo sapiens, UniProt P25101).
T1 sequence (P25101 whole entry): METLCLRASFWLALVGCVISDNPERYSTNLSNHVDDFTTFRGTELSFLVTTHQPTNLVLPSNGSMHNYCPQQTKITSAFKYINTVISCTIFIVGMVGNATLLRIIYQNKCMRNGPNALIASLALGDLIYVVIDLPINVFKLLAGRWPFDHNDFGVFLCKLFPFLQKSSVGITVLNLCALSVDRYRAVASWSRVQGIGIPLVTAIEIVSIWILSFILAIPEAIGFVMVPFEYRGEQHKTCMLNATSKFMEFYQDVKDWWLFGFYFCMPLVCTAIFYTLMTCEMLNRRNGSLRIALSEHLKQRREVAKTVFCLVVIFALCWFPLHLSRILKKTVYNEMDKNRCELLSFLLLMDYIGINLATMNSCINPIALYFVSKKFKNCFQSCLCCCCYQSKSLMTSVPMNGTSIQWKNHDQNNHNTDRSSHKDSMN
As to the kind of experiment: Displacement of [125I]ET1 from human ETA receptor expressed in CHO cells. Type of assay: cell-based. The procedure, abridged:
(§1)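 Competitive binding against 125I-labeled ET-1 on CHO cells stably expressing human ETA or ETB receptor. Six concentrations, 1 µM to 10 pM, at least three measurements each. IC50 taken from the means.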

In assay [1] the target is T2, Endothelin receptor type B (Homo sapiens, UniProt P24530).
T2 sequence (P24530 whole entry): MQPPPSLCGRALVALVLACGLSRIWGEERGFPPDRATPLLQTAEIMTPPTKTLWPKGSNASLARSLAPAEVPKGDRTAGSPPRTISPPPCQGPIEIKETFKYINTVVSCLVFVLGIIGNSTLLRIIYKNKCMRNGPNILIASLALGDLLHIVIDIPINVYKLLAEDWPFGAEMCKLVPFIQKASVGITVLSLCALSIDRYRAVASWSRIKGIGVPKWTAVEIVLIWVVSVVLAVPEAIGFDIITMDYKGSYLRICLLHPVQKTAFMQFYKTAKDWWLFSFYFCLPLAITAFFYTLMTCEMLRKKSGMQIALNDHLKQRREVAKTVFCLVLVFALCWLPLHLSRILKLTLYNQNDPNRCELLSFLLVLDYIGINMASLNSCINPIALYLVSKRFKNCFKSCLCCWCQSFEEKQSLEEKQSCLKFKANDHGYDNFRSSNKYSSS
Kind of assay: Displacement of [125I]ET1 from human ETB receptor expressed in CHO cells. Type of assay: cell-based. The procedure, abridged: as §1

Assay [2] has as its system PC-3. Kind of assay: Inhibition of tumor growth in human PC3 cells xenografted mouse at 2 mg/kg after 31 days. Type of assay: functional. As to conditions: PC-3, 744 h. Put shortly: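 PC-3 prostate cancer xenograft. Dosing at 2 mg/kg […]. Tumor volume growth inhibition read at day 31 against vehicle control. Significance by one-way ANOVA with Dunnett's test to vehicle.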
(In xenograft studies the graft and the host belong to different species.)

Assay [3] relates to PC-3. Kind of assay: Inhibition of tumor growth in PC3 cells xenografted mouse at 0.25 mg/kg administered once weekly for 31 days. The format is functional, organism-based. Also noted: dose 0.25 mg/kg. Particulars: Homo sapiens. Put shortly: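 PC-3 prostate cancer xenograft. Dosing at 0.25 mg/kg once weekly. Tumor volume tracked to day 31 against vehicle control. Significance by one-way ANOVA with Dunnett's multiple comparison test to vehicle.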

The source made the active and inactive calls. The rule behind the calls is not given here.

Take `CC(=O)CC(=O)CCc1ccc(NC(=O)CCOCCOCCOCCOCCOc2ccc(CC(=O)N(C)Cc3cc(-c4ncco4)ccc3-c3ccccc3S(=O)(=O)Nc3ccno3)cc2)cc1`: the Ratio IC50 in the assay listed under Homo sapiens was 420. For the same molecule, the IC50 at Endothelin-1 receptor stood at 4.6 nM; in assay [1], 1.91 µM.
The like results for `CC(=O)CC(=O)CCc1ccc(NC(=O)CCOCCOCCOCCOCCOCCOCCOCCC(=O)N(C)Cc2cc(-c3ncco3)ccc2-c2ccccc2S(=O)(=O)Nc2ccno2)cc1` were, in that order, 564, 8 nM and 4.69 µM.
Consider `CC(=O)CC(=O)CCc1ccc(NC(=O)CCOCCOCCOCCOCCOc2ccc(CCC(=O)N(C)Cc3cc(-c4ncco4)ccc3-c3ccccc3S(=O)(=O)Nc3ccno3)cc2)cc1`, for which, in the assay filed under Homo sapiens, the Ratio IC50 was found to be 228. The 50% inhibitory concentration (IC50) at Endothelin-1 receptor came out at 21.6 nM; in assay [1], 4.92 µM.
As to `CC(=O)CC(=O)CCc1ccc(NC(=O)CCOCCOCCOCCOCCOCCOCCOCCOCCOCCOCCOCCNC(=O)CCCC(=O)N(C)Cc2cc(-c3ncco3)ccc2-c2ccccc2S(=O)(=O)Nc2ccno2)cc1`, in the assay filed under Homo sapiens, the Ratio IC50 is 564. For the same molecule, the concentration for half-maximal inhibition (IC50) at Endothelin-1 receptor was determined as 7.7 nM; in assay [1] it was 4.51 µM.
The molecule `CN(Cc1cc(-c2ncco2)ccc1-c1ccccc1S(=O)(=O)Nc1ccno1)C(=O)CC(C)(C)C` came in with an inhibition in vivo at 2 mg/kg in the assay with PC-3 [2] of 50%. For the same molecule, the Ratio IC50 in the assay listed under Homo sapiens was 8980. Also, the IC50 on Endothelin-1 receptor worked out at 1 nM; in assay [1], 6 µM.
For the molecule `CC(=O)CC(=O)CCc1ccc(NC(=O)CCOCCOCCOCCOCC(=O)N(C)Cc2cc(-c3ncco3)ccc2-c2ccccc2S(=O)(=O)Nc2ccno2)cc1`, the outcome with PC-3 [3] was inactive. Also, the Ratio IC50 in the assay listed under Homo sapiens is 1120. Besides, the half-maximal inhibitory concentration (IC50) on Endothelin-1 receptor was 1.6 nM; in assay [1] it was 1.11 µM.
In the case of `CC(=O)CC(=O)CCc1ccc(NC(=O)CCOCCOCCOCCOc2ccc(-c3ccccc3S(=O)(=O)Nc3ccno3)c(CN(C)C(=O)CC(C)(C)C)c2)cc1`, the IC50 is 44.9 nM at Endothelin-1 receptor and > 10 µM in assay [1].
